# What was measured:
# [1] = Stability in rat plasma assessed as compound remaining at 50 uM at 37 degC after 60 mins by LC-MS/MS method; assay type: ADME, cell-free; conditions: read-out: Stability
# Method in brief: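 Prodrugs were incubated in rat or human plasma for 60 min. Disappearance of prodrug and concomitant appearance of ertapenem were followed by LC-MS/MS, and in selected cases monoesters from partial hydrolysis were also monitored. Ertapenem itself was incubated the same way as a control.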
# [2] = Stability in pH 2.0 simulated gastric fluid assessed as compound degradation to beta-lactam ring open products at 1 uM after 60 mins by LC-MS/MS method; assay type: ADME; conditions: read-out: Drug degradation
# Method in brief: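 Incubation was in simulated gastric fluid (SGF, pH 2.0) for 60 min, with loss to the β-lactam ring-opened product measured by LC-MS/MS.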
# [3] = Stability in pH 6.5 simulated gastrointestinal fluid assessed as compound remaining at 50 uM after 3 hrs by LC-MS/MS method; assay type: ADME; conditions: read-out: Stability
# Method in brief: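 Compounds at 50 μM were incubated in fasted-state simulated intestinal fluid (FaSSIF, pH 6.5) for over 3 h. Percent remaining was determined by LC-MS/MS.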
# [4] = Stability in pH 7.4 phosphate buffer assessed as compound remaining at 50 uM after 3 hrs by LC-MS/MS method; assay type: physicochemical; conditions: read-out: Stability
# [5] = system: Rattus norvegicus; assay: AUC (0 to 8 hrs) in fasted Sprague-Dawley rat at 7.4 mg/kg dosed through intraduodenal route by LC-MS/MS method; assay type: ADME, organism-based, Plasma; set-up: time < 8 hr, dose 7.4 mg/kg, route intraduodenal; conditions: in vivo, other, BLD = below limit of detection
# Method in brief: (§1)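 Prodrugs were given intraduodenally to bypass stomach acid. Plasma was sampled at intervals over 8 h, and parent prodrug, the two monoester metabolites and ertapenem were quantified by LC-MS/MS. The lower limit of quantitation was 5 nM. AUC(0–8) was used, and it differed from AUC(0–∞) by ±20%. Vehicles were 30% Captisol or 0.5% methylcellulose, as solution or suspension depending on compound.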
# [6] = system: Rattus norvegicus; assay: AUC (0 to 8 hrs) in fasted Sprague-Dawley rat assessed as ertapenem level at 7.4 mg/kg dosed through intraduodenal route by LC-MS/MS method; assay type: ADME, organism-based, Plasma; set-up: time < 8 hr, dose 7.4 mg/kg, route intraduodenal; conditions: in vivo, other; method in brief: as §1
# [7] = system: Rattus norvegicus; assay: Oral bioavailability in fasted Sprague-Dawley rat assessed as ertapenem level at 7.4 mg/kg dosed through intraduodenal route by LC-MS/MS method; assay type: ADME, organism-based; conditions: in vivo
# Method in brief: (§2)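 After intraduodenal dosing, plasma over 8 h was analysed by LC-MS/MS. Bioavailability was calculated as dose-normalized AUC of ertapenem formed from the prodrug divided by dose-normalized AUC of ertapenem dosed iv. Vehicle was 30% Captisol or 0.5% methylcellulose.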
# [8] = system: Rattus norvegicus; assay: Oral bioavailability in fasted Sprague-Dawley rat assessed as ertapenem and monoetser metabolites level at 7.4 mg/kg dosed through intraduodenal route by LC-MS/MS method; assay type: ADME, organism-based; conditions: in vivo
# Method in brief: (§3)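 Total absorption followed intraduodenal dosing with LC-MS/MS of plasma over 8 h. It was calculated as the combined dose-normalized AUC of circulating parent prodrug, ertapenem and two monoesters, divided by dose-normalized AUC of ertapenem given iv. Vehicle was 30% Captisol or 0.5% methylcellulose.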
# [9] = AUC (0 to 8 hrs) in fasted Sprague-Dawley rat at 4.41 mg/kg dosed through intraduodenal route by LC-MS/MS method; assay type: ADME, organism-based; set-up: time < 8 hr, dose 4.41 mg/kg, route intraduodenal; conditions: plasma; method in brief: as §1
# [10] = system: Rattus norvegicus; assay: AUC (0 to 8 hrs) in fasted Sprague-Dawley rat assessed as ertapenem level at 4.41 mg/kg dosed through intraduodenal route by LC-MS/MS method; assay type: ADME, organism-based, Plasma; set-up: time < 8 hr, dose 4.41 mg/kg, route intraduodenal; conditions: in vivo, other; method in brief: as §1
# [11] = system: Rattus norvegicus; assay: AUC (0 to 8 hrs) in fasted Sprague-Dawley rat assessed as 8-OH, C-3 ester level at 4.41 mg/kg dosed through intraduodenal route by LC-MS/MS method; assay type: ADME, organism-based, Plasma; set-up: time < 8 hr, dose 4.41 mg/kg, route intraduodenal; conditions: in vivo, other; method in brief: as §1
# [12] = system: Rattus norvegicus; assay: AUC (0 to 8 hrs) in fasted Sprague-Dawley rat assessed as 8-OH, benzoate ester level at 4.41 mg/kg dosed through intraduodenal route by LC-MS/MS method; assay type: ADME, organism-based, Plasma; set-up: time < 8 hr, dose 4.41 mg/kg, route intraduodenal; conditions: in vivo, other; method in brief: as §1
# [13] = system: Rattus norvegicus; assay: Oral bioavailability in fasted Sprague-Dawley rat assessed as ertapenem level at 4.41 mg/kg dosed through intraduodenal route by LC-MS/MS method; assay type: ADME, organism-based; conditions: in vivo; method in brief: as §2
# [14] = system: Rattus norvegicus; assay: Oral bioavailability in fasted Sprague-Dawley rat assessed as ertapenem and monoetser metabolites level at 4.41 mg/kg dosed through intraduodenal route by LC-MS/MS method; assay type: ADME, organism-based; conditions: in vivo; method in brief: as §3
# [15] = system: Canis familiaris; assay: AUC (0 to 8 hrs) in fasted Beagle dog at 10 mg/kg dosed through intraduodenal route by LC-MS/MS method; assay type: ADME, organism-based, Canis lupus familiaris, Plasma; set-up: time < 8 hr, dose 10 mg/kg, route intraduodenal; conditions: in vivo, other, 8 h; method in brief: as §1
# [16] = system: Canis familiaris; assay: AUC (0 to 8 hrs) in fasted Beagle dog assessed as 8-OH, C-3 ester level at 10 mg/kg dosed through intraduodenal route by LC-MS/MS method; assay type: ADME, organism-based, Canis lupus familiaris, Plasma; set-up: time < 8 hr, dose 10 mg/kg, route intraduodenal; conditions: in vivo, other; method in brief: as §1
# [17] = system: Canis familiaris; assay: AUC (0 to 8 hrs) in fasted Beagle dog assessed as 8-OH, benzoate ester level at 10 mg/kg dosed through intraduodenal route by LC-MS/MS method; assay type: ADME, organism-based, Canis lupus familiaris, Plasma; set-up: time < 8 hr, dose 10 mg/kg, route intraduodenal; conditions: in vivo, other; method in brief: as §1
# [18] = system: Canis familiaris; assay: Oral bioavailability in fasted Beagle dog assessed as ertapenem level at 10 mg/kg dosed through intraduodenal route by LC-MS/MS method; assay type: ADME, organism-based, Canis lupus familiaris; conditions: in vivo; method in brief: as §2
# [19] = system: Canis familiaris; assay: Oral bioavailability in fasted Beagle dog assessed as assessed as ertapenem and monoetser metabolites level at 10 mg/kg dosed through intraduodenal route by LC-MS/MS method; assay type: ADME, organism-based, Canis lupus familiaris; conditions: in vivo; method in brief: as §3
SMILES,"remaining at 1 h, 50 µM [1]","degraded at 1 h, 1 µM [2]","remaining at 3 h, 50 µM [3]","remaining at 3 h, 50 µM [4]",AUC [5],AUC [6],F [7],F [8],AUC(0-t) at 8 h [9],AUC [10],AUC [11],AUC [12],F [13],F [14],AUC [15],AUC [16],AUC [17],F [18],F [19]
Cc1oc(=O)oc1COC(=O)C1=C(S[C@@H]2CN[C@H](C(=O)Nc3cccc(C(=O)OCc4oc(=O)oc4C)c3)C2)[C@H](C)[C@@H]2[C@@H]([C@@H](C)O)C(=O)N12,0%,> 25%,> 95%,> 95%,BLD,0.3 µM·h,0.8%,0.8%,,,,,,,,,,,
CCOC(=O)C1=C(S[C@@H]2CN[C@H](C(=O)Nc3cccc(C(=O)OCC)c3)C2)[C@H](C)[C@@H]2[C@@H]([C@@H](C)O)C(=O)N12,,> 25%,> 95%,> 95%,,,,,0.06 µM·h,1.5 µM·h,0.1 µM·h,0.4 µM·h,5%,6.6%,5 µM·h,2.2 µM·h,3.3 µM·h,18.1%,31.3%
